17 molecules from ChEMBL document CHEMBL1811843, “Analogue-based design, synthesis and molecular docking analysis of 2,3-diaryl quinazolinones as non-ulcerogenic anti-inflammatory agents” (Bioorg Med Chem, 2011) can be followed below.

Series [1] has as its system Rattus norvegicus. Put plainly: Antiinflammatory activity in rat assessed as inhibition of carrageenan-induced paw edema at 50 mg/kg, po measured after 90 min by Plethysmograph. Particulars: 1.5 h. In kind it is functional. The essentials:
(§1)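 Rats randomly grouped, six per group, housed at 25 °C with a 12 h light/dark cycle and acclimatized one week. Test compounds given orally at 50 mg/kg with CMC-Na as vehicle, and indomethacin 10 mg/kg as standard. Edema induced by 0.1 ml carrageenan solution injected into the hind paw. Paw volume measured by mercury-displacement plethysmograph before and 90, 180, 270 and 360 min after injection. % edema inhibition calculated from test and control paw volumes before and after carrageenan. Results given as mean ± SEM.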

In series [2] the test system is Rattus norvegicus. Put plainly: Antiinflammatory activity in rat assessed as inhibition of carrageenan-induced paw edema at 50 mg/kg, po measured after 360 min by Plethysmograph. As to conditions: 6 h. It counts as functional. The essentials: as §1
A general note: Carrageenan injected into the paw causes an acute inflammation.

The test system of series [3] is Rattus norvegicus. The experiment in a line: Antiinflammatory activity in rat assessed as inhibition of carrageenan-induced paw edema at 50 mg/kg, po measured after 270 min by Plethysmograph. In kind it is functional. As to conditions: 4.5 h. In outline: as §1
Series [4] relates to Rattus norvegicus. The experiment in a line: Antiinflammatory activity in rat assessed as inhibition of carrageenan-induced paw edema at 50 mg/kg, po measured after 180 min by Plethysmograph. It counts as functional. As to conditions: 3 h. In outline:
as §1

Series [5] has as its target T1, Prostaglandin G/H synthase 1 (Ovis aries) (UniProt P05979).
T1 sequence (whole entry): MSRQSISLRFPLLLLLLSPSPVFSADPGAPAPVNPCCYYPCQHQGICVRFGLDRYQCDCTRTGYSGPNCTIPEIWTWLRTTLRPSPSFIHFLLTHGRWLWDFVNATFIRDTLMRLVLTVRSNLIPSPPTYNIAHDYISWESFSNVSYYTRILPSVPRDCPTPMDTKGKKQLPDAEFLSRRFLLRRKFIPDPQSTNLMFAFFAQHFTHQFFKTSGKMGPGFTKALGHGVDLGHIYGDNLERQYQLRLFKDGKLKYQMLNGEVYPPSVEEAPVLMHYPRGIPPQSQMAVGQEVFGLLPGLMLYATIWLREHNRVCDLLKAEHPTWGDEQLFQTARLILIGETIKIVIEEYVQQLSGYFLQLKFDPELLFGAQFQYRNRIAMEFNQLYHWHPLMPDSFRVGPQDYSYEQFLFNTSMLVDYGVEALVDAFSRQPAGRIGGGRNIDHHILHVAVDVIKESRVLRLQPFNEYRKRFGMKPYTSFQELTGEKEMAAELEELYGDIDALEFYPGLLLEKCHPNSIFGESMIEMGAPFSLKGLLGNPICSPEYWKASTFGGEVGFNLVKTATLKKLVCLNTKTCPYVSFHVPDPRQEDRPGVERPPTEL
The experiment in a line: Inhibition of sheep COX-1 at 20 uM by cayman colorimetric assay. The essentials: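 Ovine COX-1 activity measured with a commercial ovine COX-1/COX-2 inhibitor screening kit, with calculations done per the kit guidelines. Each value is the mean of two determinations.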

The species named for the next series is Ovis aries. The experiment in a line: Selectivity ratio of inhibition for sheep COX-1 to inhibition for sheep COX-2 at 20 uM.
Series [6] has as its system Rattus norvegicus. Put plainly: Toxicity in albino Wistar rat assessed as ulcerogenic activity measuring gastric ulcer lesion index at 100 mg/kg, po once daily for four consecutive days. It counts as organism-based, Stomach. On the set-up: dose 100 mg/kg, route oral. As to conditions: in vivo. The essentials:
(§2)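 Wistar albino rats (150–200 g, either sex, fasted) were randomized into groups of 10 and dosed orally once daily for four days alongside a vehicle control group. Rats were killed under deep ether anaesthesia and stomachs removed, opened along the greater curvature, and examined under a dissecting microscope for lesions or bleeding. Ulcer lesion index is given in cm.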

For series [7], the system named is Rattus norvegicus. Put plainly: Toxicity in albino Wistar rat assessed as ulcerogenic activity measuring gastric ulcer lesion index at 50 mg/kg, po once daily for four consecutive days. It counts as organism-based, Stomach. Also on record: dose 50 mg/kg, route oral. Particulars: in vivo. In outline: as §2
The species named for series [8] is Rattus norvegicus. Put plainly: animal or person. As to conditions: po, 1.5 h, read-out: INH.
Series [9] is filed under the species Rattus norvegicus. The experiment in a line: animal or person. As to conditions: po, 3 h, read-out: INH.
Series [10] deals with Rattus norvegicus. The experiment in a line: Toxicity in albino Wistar rat assessed as ulcerogenic activity measuring gastric ulcer lesion index at 10 mg/kg, po once daily for four consecutive days. Particulars: in vivo. In kind it is organism-based, Stomach. On the set-up: dose 10 mg/kg, route oral. The essentials:
as §2

The species named for series [11] is Rattus norvegicus. Put plainly: animal or person. As to conditions: po, 6 h, read-out: INH.
For series [12], the species on record is Rattus norvegicus. Put plainly: animal or person. Particulars: po, 4.5 h, read-out: INH.

Consider `CSc1ccc(-n2c(-c3ccccc3)nc3ccc(Br)cc3c2=O)cc1`, for which the inhibition in vivo at 50 mg/kg with Rattus norvegicus [1] turned out to be 30%; in the series with Rattus norvegicus [2], 39%; with Rattus norvegicus [3] it was 35%; in the series with Rattus norvegicus [4] it was 33%.

Turning to `COc1ccc(-c2nc3ccc(Br)cc3c(=O)n2-c2ccc(SC)cc2)cc1`, the inhibition in vivo at 50 mg/kg worked out at 32% in the series with Rattus norvegicus [1], 42% with Rattus norvegicus [2], 39% in the series on Rattus norvegicus [3] and 35% with Rattus norvegicus [4].

`COc1ccc(-c2nc3ccc(Br)cc3c(=O)n2-c2ccc(S(C)(=O)=O)cc2)cc1`: the inhibition in vivo at 50 mg/kg in the series on Rattus norvegicus [1] turned out to be 39%; in the series with Rattus norvegicus [2], 54%; in the series on Rattus norvegicus [3] it was 49%; with Rattus norvegicus [4], 41%. Besides, the inhibition in [5] is 7%. Besides, the Selectivity ratio in the series filed under Ovis aries amounted to 0.106.

On to `COc1ccc(-c2nc3ccccc3c(=O)n2-c2ccc(S(C)(=O)=O)cc2)cc1`, for which the inhibition in vivo at 50 mg/kg stood at 35% in the series on Rattus norvegicus [1], 46% in the series on Rattus norvegicus [2], 42% in the series on Rattus norvegicus [3] and 38% with Rattus norvegicus [4]. In addition, in series [5], the inhibition was 24%. Besides, the Selectivity ratio in the series filed under Ovis aries amounted to 0.471.

For the molecule `COc1ccc(-c2nc3cc(Cl)ccc3c(=O)n2-c2ccc(S(C)(=O)=O)cc2)cc1`, the inhibition in vivo at 50 mg/kg with Rattus norvegicus [1] turned out to be 37%; with Rattus norvegicus [2], 43%; in the series with Rattus norvegicus [3], 41%; with Rattus norvegicus [4] it was 38%. Further, the inhibition in [5] came out at 12%. For the same molecule, in the series listed under Ovis aries, the Selectivity ratio came out at 0.167.

Turning to `COc1ccc(-c2nc3cc(F)ccc3c(=O)n2-c2ccc(SC)cc2)cc1`, the inhibition in vivo at 50 mg/kg came to 31% in the series with Rattus norvegicus [1], 40% in the series with Rattus norvegicus [2], 37% in the series with Rattus norvegicus [3] and 34% in the series with Rattus norvegicus [4].

As to `CS(=O)(=O)c1ccc(-n2c(-c3ccccc3)nc3ccc(Br)cc3c2=O)cc1`, the inhibition in vivo at 50 mg/kg came out at 38% in the series on Rattus norvegicus [1], 49% in the series with Rattus norvegicus [2], 44% in the series with Rattus norvegicus [3] and 40% with Rattus norvegicus [4]. For the same molecule, in series [5], the inhibition came out at 4%. For the same molecule, the Activity with Rattus norvegicus [6] stood at 0 cm. In addition, the Selectivity ratio in the series filed under Ovis aries was 0.04.

`COc1ccc(-c2nc3cc(F)ccc3c(=O)n2-c2ccc(S(C)(=O)=O)cc2)cc1`: the inhibition in vivo at 50 mg/kg is 31% in the series on Rattus norvegicus [1], 39% with Rattus norvegicus [2], 36% in the series with Rattus norvegicus [3] and 34% with Rattus norvegicus [4]. In addition, the inhibition in [5] was found to be 29%. In the series filed under Ovis aries, the Selectivity ratio was determined as 0.453.

For the molecule `CSc1ccc(-n2c(-c3ccccc3)nc3cc(F)ccc3c2=O)cc1`, the inhibition in vivo at 50 mg/kg was found to be 29% in the series with Rattus norvegicus [1], 40% with Rattus norvegicus [2], 39% in the series on Rattus norvegicus [3] and 36% in the series with Rattus norvegicus [4].

In the case of `COc1ccc(-c2nc3ccccc3c(=O)n2-c2ccc(SC)cc2)cc1`, the inhibition in vivo at 50 mg/kg came to 30% in the series on Rattus norvegicus [1], 40% in the series with Rattus norvegicus [2], 38% with Rattus norvegicus [3] and 34% with Rattus norvegicus [4]. In series [5], this molecule displayed an inhibition of 30%. For the same molecule, the Selectivity ratio in the series filed under Ovis aries came out at 0.536.

In the case of `CSc1ccc(-n2c(-c3ccccc3)nc3cc(Cl)ccc3c2=O)cc1`, the inhibition in vivo at 50 mg/kg with Rattus norvegicus [1] was found to be 31%; with Rattus norvegicus [2], 39%; in the series on Rattus norvegicus [3] it was 34%; with Rattus norvegicus [4], 32%.

For `CS(=O)(=O)c1ccc(-n2c(-c3ccccc3)nc3cc(Cl)ccc3c2=O)cc1`, the inhibition in vivo at 50 mg/kg is 32% in the series with Rattus norvegicus [1], 45% with Rattus norvegicus [2], 42% in the series on Rattus norvegicus [3] and 37% in the series on Rattus norvegicus [4]. For the same molecule, the inhibition in series [5] was 0%. In addition, the Activity in the series with Rattus norvegicus [6] is 0 cm.

For the molecule `CSc1ccc(-n2c(-c3ccccc3)nc3ccccc3c2=O)cc1`, the inhibition in vivo at 50 mg/kg turned out to be 29% in the series on Rattus norvegicus [1], 38% in the series with Rattus norvegicus [2], 34% in the series with Rattus norvegicus [3] and 32% with Rattus norvegicus [4]. In series [5], this molecule came in with an inhibition of 12%. In the series filed under Ovis aries, the Selectivity ratio is 0.3.

For `COc1ccc(-c2nc3cc(Cl)ccc3c(=O)n2-c2ccc(SC)cc2)cc1`, the inhibition in vivo at 50 mg/kg turned out to be 36% in the series on Rattus norvegicus [1], 47% in the series with Rattus norvegicus [2], 43% with Rattus norvegicus [3] and 38% in the series on Rattus norvegicus [4].

For the molecule `COc1ccc2c(c1)c(CC(=O)O)c(C)n2C(=O)c1ccc(Cl)cc1` [INDOMETHACIN], the figures for the Activity in the series on Rattus norvegicus [7] and in the series with Rattus norvegicus [10] were 11.48 cm and 1.42 cm, respectively. In addition, the inhibition in vivo at 10 mg/kg in the series listed under Rattus norvegicus [8] was 41%; in the series filed under Rattus norvegicus [9] it was 58%; in the series listed under Rattus norvegicus [11] it was 13%; in the series filed under Rattus norvegicus [12] it was 49%.

Regarding `CS(=O)(=O)c1ccc(-n2c(-c3ccccc3)nc3ccccc3c2=O)cc1`, the inhibition in vivo at 50 mg/kg with Rattus norvegicus [1] was 30%; in the series on Rattus norvegicus [2], 39%; in the series on Rattus norvegicus [3] it was 36%; with Rattus norvegicus [4], 33%. In [5], the inhibition was determined as 13%. Moreover, the Selectivity ratio in the series listed under Ovis aries worked out at 0.31.

As to `CS(=O)(=O)c1ccc(-n2c(-c3ccccc3)nc3cc(F)ccc3c2=O)cc1`, the inhibition in vivo at 50 mg/kg in the series with Rattus norvegicus [1] stood at 30%; in the series with Rattus norvegicus [2] it was 41%; with Rattus norvegicus [3], 39%; in the series on Rattus norvegicus [4] it was 34%. Also, the inhibition in series [5] was 15%. For the same molecule, the Selectivity ratio in the series listed under Ovis aries turned out to be 0.238.

Broadly, the inhibition is the share of the control response that was lost under treatment.
